Assay [1] deals with SH-SY5Y. The experiment in a line: Antiproliferative activity against human SH-SY5Y cells after 72 hrs by CellTiter-Glo luminescent cell viability assay. Type of assay: functional, cell-based. (In general: Cellular ATP, detected with luciferase, serves as a proxy for viable cell number.)
The test system of assay [2] is KARPAS-299. The experiment in a line: Antiproliferative activity against human KARPAS299 cells after 72 hrs by CellTiter-Glo luminescent cell viability assay. It counts as functional, cell-based.
The test system of assay [3] is NCI-H3122. The experiment in a line: Antiproliferative activity against human NCI-H3122 cells after 72 hrs by CellTiter-Glo luminescent cell viability assay. Type of assay: functional, cell-based.
For assay [4], the system named is SH-SY5Y. The experiment in a line: Antiproliferative activity against human SH-SY5Y cells after 72 hrs in presence of ABCB1 inhibitor tariquidar by CellTiter-Glo luminescent cell viability assay. Type of assay: functional, cell-based.
The species named for assay [5] is Homo sapiens. The experiment in a line: Antiproliferative activity against human CHLA20 cells after 72 hrs in presence of ABCB1 inhibitor tariquidar by CellTiter-Glo luminescent cell viability assay. Type of assay: functional, cell-based.
Assay [6] deals with SU-DHL-1. The experiment in a line: Antiproliferative activity against human SU-DHL1 cells after 72 hrs by CellTiter-Glo luminescent cell viability assay. It counts as functional, cell-based.
Assay [7] is filed under the species Homo sapiens. The experiment in a line: Antiproliferative activity against human CHLA20 cells after 72 hrs by CellTiter-Glo luminescent cell viability assay. Type of assay: functional, cell-based.
Assay [8] concerns the target T1, ALK tyrosine kinase receptor (Homo sapiens, UniProt Q9UM73). The experiment in a line: Induction of ALK degradation in human Kelly cells at 100 nM after 8 hrs by immunoblot method. Type of assay: cell-based. In outline:
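Kelly cells were treated with 100 nM compound for varying times and lysed at each time point. ALK levels were read by immunoblot.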
For orientation: A western blot detects proteins with antibodies after separation by electrophoresis.

Assay [9] addresses T1, ALK tyrosine kinase receptor. The experiment in a line: Induction of ALK degradation in human CHLA20 cells at 100 nM after 4 hrs in presence of ABCB1 inhibitor tariquidar by immunoblot method. It counts as cell-based. Summed up:
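CHLA20 cells were co-treated with 125 nM tariquidar, then treated with 100 nM compound over a time course. ALK was read by immunoblot.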

Assay [10] deals with Protein cereblon (Homo sapiens) (UniProt Q96SW2). The experiment in a line: Displacement of Atto565-Lenalidomide from CRBN fused with DDB1deltaB (unknown origin) by fluorescence polarization assay.
Assay [11] addresses Signal transducer and activator of transcription 3 (Homo sapiens) (UniProt P40763). The experiment in a line: Inhibition of STAT3 phosphorylation at Y705 in human Kelly cells at 250 nM after 6 to 48 hrs by immunoblot method. It counts as cell-based.
Assay [12] has the same target. The experiment in a line: Inhibition of STAT3 phosphorylation at Y705 in human CHLA20 cells at 250 nM after 6 to 48 hrs in presence of ABCB1 inhibitor tariquidar by immunoblot method. Type of assay: cell-based.

Calls of active or inactive are those of the source. No cut-off for these calls is given here.

T1 sequence (Q9UM73 19-1620 limits assumed): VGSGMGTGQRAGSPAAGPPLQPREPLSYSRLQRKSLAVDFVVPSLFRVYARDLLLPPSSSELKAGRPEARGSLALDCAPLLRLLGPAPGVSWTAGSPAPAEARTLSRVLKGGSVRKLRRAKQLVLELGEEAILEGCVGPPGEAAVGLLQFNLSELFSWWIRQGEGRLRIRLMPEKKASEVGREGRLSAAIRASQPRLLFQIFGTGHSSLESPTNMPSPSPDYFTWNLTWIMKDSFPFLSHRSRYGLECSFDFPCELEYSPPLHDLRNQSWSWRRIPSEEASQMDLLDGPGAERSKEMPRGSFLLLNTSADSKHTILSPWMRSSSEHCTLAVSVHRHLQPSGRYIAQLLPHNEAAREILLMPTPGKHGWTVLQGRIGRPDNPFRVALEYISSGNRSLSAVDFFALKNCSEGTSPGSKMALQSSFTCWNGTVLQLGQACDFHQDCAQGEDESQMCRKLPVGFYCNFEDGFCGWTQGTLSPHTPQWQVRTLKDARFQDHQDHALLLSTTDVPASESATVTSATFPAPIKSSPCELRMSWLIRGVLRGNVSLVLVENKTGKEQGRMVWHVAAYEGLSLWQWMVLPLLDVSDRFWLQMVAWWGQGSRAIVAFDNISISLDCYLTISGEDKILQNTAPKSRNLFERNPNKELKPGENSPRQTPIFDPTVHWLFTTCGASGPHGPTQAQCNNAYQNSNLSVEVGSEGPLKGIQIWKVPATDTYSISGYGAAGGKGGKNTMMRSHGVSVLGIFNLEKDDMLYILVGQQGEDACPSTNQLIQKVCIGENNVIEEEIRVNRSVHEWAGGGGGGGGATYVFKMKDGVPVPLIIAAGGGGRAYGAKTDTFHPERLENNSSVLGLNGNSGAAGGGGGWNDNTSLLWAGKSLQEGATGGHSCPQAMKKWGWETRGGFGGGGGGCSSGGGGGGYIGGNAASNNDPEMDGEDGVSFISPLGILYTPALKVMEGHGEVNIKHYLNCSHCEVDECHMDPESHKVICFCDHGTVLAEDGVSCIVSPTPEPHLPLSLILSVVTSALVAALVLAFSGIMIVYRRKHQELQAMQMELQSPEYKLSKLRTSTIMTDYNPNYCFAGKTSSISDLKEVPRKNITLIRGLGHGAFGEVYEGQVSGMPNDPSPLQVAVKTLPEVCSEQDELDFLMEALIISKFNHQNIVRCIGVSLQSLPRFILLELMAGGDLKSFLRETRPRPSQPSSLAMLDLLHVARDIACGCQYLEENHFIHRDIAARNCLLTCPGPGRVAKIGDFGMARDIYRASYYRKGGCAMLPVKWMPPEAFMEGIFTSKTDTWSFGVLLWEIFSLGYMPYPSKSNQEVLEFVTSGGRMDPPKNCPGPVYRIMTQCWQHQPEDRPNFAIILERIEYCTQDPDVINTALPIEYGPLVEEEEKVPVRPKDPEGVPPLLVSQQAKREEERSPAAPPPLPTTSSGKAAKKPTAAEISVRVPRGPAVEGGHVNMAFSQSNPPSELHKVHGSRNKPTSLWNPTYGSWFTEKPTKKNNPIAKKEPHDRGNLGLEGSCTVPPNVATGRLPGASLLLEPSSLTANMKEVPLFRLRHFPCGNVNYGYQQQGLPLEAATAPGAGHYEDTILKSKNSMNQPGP
Sequence of Signal transducer and activator of transcription 3 (Homo sapiens) (P40763 whole entry): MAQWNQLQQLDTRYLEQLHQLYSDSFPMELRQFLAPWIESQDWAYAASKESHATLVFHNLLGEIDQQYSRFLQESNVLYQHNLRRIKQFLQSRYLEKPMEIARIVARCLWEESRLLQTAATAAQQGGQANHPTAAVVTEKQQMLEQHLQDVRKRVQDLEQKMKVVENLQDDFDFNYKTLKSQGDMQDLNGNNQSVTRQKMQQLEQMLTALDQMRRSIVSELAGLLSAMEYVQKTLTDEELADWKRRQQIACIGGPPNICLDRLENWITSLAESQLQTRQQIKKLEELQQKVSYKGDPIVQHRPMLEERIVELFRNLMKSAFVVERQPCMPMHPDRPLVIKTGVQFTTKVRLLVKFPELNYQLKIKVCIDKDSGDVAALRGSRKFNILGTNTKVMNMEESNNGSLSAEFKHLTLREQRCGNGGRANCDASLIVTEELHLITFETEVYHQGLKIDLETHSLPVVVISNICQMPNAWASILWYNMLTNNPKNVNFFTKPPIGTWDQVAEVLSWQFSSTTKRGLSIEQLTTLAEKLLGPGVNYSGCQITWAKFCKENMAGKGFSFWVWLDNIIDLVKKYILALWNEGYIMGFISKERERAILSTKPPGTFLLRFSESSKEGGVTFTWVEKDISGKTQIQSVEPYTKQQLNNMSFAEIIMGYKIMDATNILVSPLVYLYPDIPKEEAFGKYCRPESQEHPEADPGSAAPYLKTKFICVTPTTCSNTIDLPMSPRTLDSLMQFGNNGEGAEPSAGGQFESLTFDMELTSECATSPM
Sequence of Protein cereblon (Homo sapiens) (Q96SW2 whole entry, the tested form may be a part): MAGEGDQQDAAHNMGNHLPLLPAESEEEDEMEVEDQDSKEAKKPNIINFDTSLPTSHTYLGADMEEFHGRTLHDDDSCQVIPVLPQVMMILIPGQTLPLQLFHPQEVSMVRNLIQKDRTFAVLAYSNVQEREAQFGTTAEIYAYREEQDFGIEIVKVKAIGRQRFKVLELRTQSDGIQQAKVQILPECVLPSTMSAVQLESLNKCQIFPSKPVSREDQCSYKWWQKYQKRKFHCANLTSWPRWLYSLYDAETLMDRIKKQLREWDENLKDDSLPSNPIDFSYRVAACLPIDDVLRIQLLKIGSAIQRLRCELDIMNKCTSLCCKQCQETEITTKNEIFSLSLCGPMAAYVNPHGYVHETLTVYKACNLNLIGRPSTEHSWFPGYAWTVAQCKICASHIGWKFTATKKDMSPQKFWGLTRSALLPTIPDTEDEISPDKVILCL

Turning to `COc1cc(N2CCC(N3CCN(C)CC3)CC2)ccc1Nc1ncc(Cl)c(Nc2ccccc2S(=O)(=O)C(C)C)n1`, the result in [1], in assay [2], in assay [3], in assay [4], in assay [5] and in assay [6] was Active. In [7], the outcome was Active.
For the compound `COc1cc(N2CCN(CCOCCOCCNC(=O)CNc3cccc4c3C(=O)N(C3CCCNC3=O)C4=O)CC2)ccc1Nc1ncc(Cl)c(Nc2ccccc2S(=O)(=O)C(C)C)n1` (stereo unspecified), the outcome in assay [8], in assay [9], in [4] and in assay [5] was Active. Moreover, the result in assay [1], in assay [2], in assay [3], in assay [6] and in [7] was inactive. Besides, the inhibition result in [10] is “inactive”.
Turning to `Cc1cc(Nc2ncc(Cl)c(Nc3ccccc3S(=O)(=O)C(C)C)n2)c(OC(C)C)cc1C1CCN(CCOCCOCCNC(=O)CNc2cccc3c2C(=O)N(C2CCCNC2=O)C3=O)CC1` (stereo unspecified), the outcome in [8], in assay [9], in assay [4] and in assay [5] was Active. Besides, the result in assay [1], in assay [2], in assay [3], in assay [6] and in [7] was inactive. Also, in [10], the inhibition entry was “inactive”.
Turning to `Cc1cc(Nc2ncc(Cl)c(Nc3ccccc3S(=O)(=O)C(C)C)n2)c(OC(C)C)cc1C1CCNCC1`, the outcome in assay [1], in assay [2], in assay [3], in assay [4], in assay [5] and in assay [6] was Active. Also, in [7], the result was Active. Further, the inhibition entry in assay [11] and in [12] was “inactive” each time.

(Values after ChEMBL document CHEMBL4177764 (J Med Chem, 2018).)
